Source: PubChem
PAD4 FP inh: human PAD4 inhibitors, primary screen, biochemical, fluorescence polarization, 1536-well format; Protein-arginine deiminase type-4 (Homo sapiens), Q9UM07; recombinant PAD4, RCA probe fluorescence polarization; inhibition, % at 6.36 µM; hit rate 0.41% among 330,000; AID 485272, 2010;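 active = percent inhibition above a cutoff equal to the mean of all tested compounds plus 3 SD, cut at about 15% in these data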
Target sequence (Q9UM07 whole entry, looked up): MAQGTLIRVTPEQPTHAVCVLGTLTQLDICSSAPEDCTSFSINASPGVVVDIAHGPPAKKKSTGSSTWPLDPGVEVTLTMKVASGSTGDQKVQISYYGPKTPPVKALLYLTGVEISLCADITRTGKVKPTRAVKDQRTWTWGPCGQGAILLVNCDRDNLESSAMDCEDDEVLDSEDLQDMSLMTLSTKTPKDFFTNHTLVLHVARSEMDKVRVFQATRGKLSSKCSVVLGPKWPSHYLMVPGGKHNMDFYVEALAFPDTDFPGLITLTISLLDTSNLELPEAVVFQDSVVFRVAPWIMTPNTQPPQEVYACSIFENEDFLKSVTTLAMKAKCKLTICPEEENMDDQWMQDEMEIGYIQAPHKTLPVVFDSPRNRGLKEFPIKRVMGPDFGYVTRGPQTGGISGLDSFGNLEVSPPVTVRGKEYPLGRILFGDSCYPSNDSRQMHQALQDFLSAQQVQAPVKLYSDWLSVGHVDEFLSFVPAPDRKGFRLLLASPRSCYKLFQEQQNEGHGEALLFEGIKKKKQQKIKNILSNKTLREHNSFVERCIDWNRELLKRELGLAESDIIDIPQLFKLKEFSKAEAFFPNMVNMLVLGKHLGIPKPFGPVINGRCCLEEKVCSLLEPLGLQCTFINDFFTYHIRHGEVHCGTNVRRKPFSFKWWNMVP
SIAE inh: human SIAE inhibitors, primary screen, biochemical, fluorescence polarization, FP-Rh probe, 1536-well HTS. AID 1053197, 2014. SIAE FP-Rh probe binding. hit rate 0.69% among 370,000. inhibition, % at 9.66 µM. Sialate O-acetylesterase (Homo sapiens), Q9HAT2;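 active = inhibition above a cutoff: mean of compounds within the control limits plus 3 SD of those, cut at about 17% in these data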
TDP2 absorb: human TDP2 enzyme inhibitors, primary screen, biochemical, epi absorbance, recombinant enzyme | Tyrosyl-DNA phosphodiesterase 2 (Homo sapiens), O95551 | T5PNP hydrolysis, p-nitrophenol absorbance 415 nm | inhibition, % at 12.8 µM | hit rate 0.34% among 370,000;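 active = inhibition above the mean of all tested compounds plus 3 SD, set per campaign, cut at about 25% in these data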
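System – recombinant human TDP2 · Quantity – TDP2 enzyme at 120 nM final · Doses – single concentration, 12.8 µM nominal, with 1% DMSO · Incubation – 2 h at 37 °C · Measured by – epi absorbance of p-nitrophenol freed from T5PNP by hydrolysis · Read-out – % inhibition relative to enzyme-containing and enzyme-free wells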
TCR CD3 inh: inhibitors of human TCR-CD3 interaction, primary screen, biochemical, fluorescence, TAMRA-labeled TCR probe; AID 651800, 2012; hit rate 0.37% among 360,000; inhibition, % at 9.4 µM;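 note: recombinant mutant TCR 2C K166C tagged with TAMRA read by polarization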
GSTO1 counter: inhibitors of recombinant GSTO1, primary screen, counter-screen for RBBP9 inhibitor project, biochemical, fluorescence polarization; hit rate 1.1% among 300,000; inhibition, % at 5.96 µM; Glutathione S-transferase omega-1 (Homo sapiens), P78417; AID 1974, 2009; activity-based probe fluorescence polarization;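 active = inhibition above the campaign mean inhibition plus 3 SD, cut at about 35% in these data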
Apaf1 inhib: inhibitors of human Apaf-1 apoptosome, primary screen, biochemical, DEVD-Rh110 fluorescence, uHTS; Apoptotic protease-activating factor 1 (Homo sapiens), O14727; reconstituted apoptosome caspase-3 activity; inhibition, % at 20 µM; hit rate 0.71% among 330,000; AID 489030, 2010; active = inhibition of at least 40% at 20 µM
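Material: cell-free apoptosome with Apaf-1, procaspase-3 and caspase-9; Buffer or medium: Hepes pH 7.5 with detergent and BSA; Reagent: cytochrome c trigger plus (Z-DEVD)2-Rh110 caspase-3 substrate; Times: compound with Apaf-1, dATP, procaspase-3 30 min, then 50 min reaction, room temperature; Technique: Rh110 fluorescence intensity.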
Apaf-1 inh conf: Apaf-1 inhibitors, single-dose retest, confirmation, biochemical, fluorescence, DEVD-Rh110, 20 µM; shares compounds with Apaf1 inhib; reconstituted apoptosome, caspase-3 DEVD-Rh110 fluorescence; inhibition, % at 20 µM; hit rate 25% among 1,800; AID 504614, 2011;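 active = mean inhibition of at least 40% at 20 µM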
Rh110 interf inh: Rh110 fluorescence interference by putative Apaf-1 inhibitors, confirmation, artefact control for Apaf-1 inhibitor project, biochemical, 20 µM; activation (fluorescence interference), % at 20 µM; quenched caspase reaction; shares compounds with Apaf1 inhib; 1,800 tested, under 10 active;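 active = signal rise of 40% or more at 20 µM, treated as a fluorescence artifact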
Fluor interf inh: fluorescence interference of Apaf-1 inhibitor hits, dose response, artefact control for Apaf-1 inhibitor project. shares compounds with Apaf1 inhib. fluorescence interference counterscreen, Apaf-1 assay format. IC50, µM. 460 tested, under 10 active; call rule not given here
BSA TAMRA ctr: compounds interfering with TAMRA-BSA probe, counter-screen for TCR-CD3 interaction inhibitor project, biochemical, fluorescence, TAMRA-labeled BSA; shares compounds with TCR CD3 inh; TAMRA-labeled BSA probe fluorescence counterscreen; inhibition, % at 9.4 µM; hit rate 10% among 1,200; AID 652035, 2013; in the data active = inhibition above about 23%
TCR-CD3 inh conf: TCR-CD3 interaction inhibitors, retest, confirmation, biochemical, fluorescence, TAMRA-labeled TCR probe. AID 652036, 2013. TAMRA-labeled TCR probe fluorescence binding assay. hit rate 48% among 1,200. shares compounds with TCR CD3 inh. inhibition, % at 9.4 µM
TDP2 confirm: human TDP2 enzyme inhibitors, retest, confirmation, biochemical, epi absorbance, recombinant enzyme; shares compounds with TDP2 absorb; absorbance read-out; inhibition, % at 12.8 µM; hit rate 22% among 1,100; AID 743263, 2014; in the data active = inhibition above about 25%
SIAE confirm: human SIAE inhibitors, retest, confirmation, biochemical, fluorescence polarization, FP-Rh probe, triplicate. shares compounds with SIAE inh. SIAE FP-Rh activity-based probe. inhibition, % at 9.66 µM. hit rate 13% among 2,300;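 active = mean inhibition of the replicates above the hit cutoff set in the primary screen, cut at about 17% in these data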;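 note: inhibitors lower polarization as more probe stays unbound to SIAE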
Large screens that a line does not name were inactive (follow-up assays come after a bar, where shown). Shown are actives, neighbours in structure and some others; about 2.4% of the full set was active somewhere. Cut-off read from the data, not from the text of the source, unless noted: active = inhibition above about 19%; inactive = the rest.

CCc1n[nH]c(=S)n1/N=C/c1cccc2ccccc12	none
CC1(C)OC(C)(C)/C(=C/Nc2ccc(O)cc2)C1=O	SIAE inh 33, TCR CD3 inh 33, Apaf1 inhib 48 | Apaf-1 inh conf inactive | Rh110 interf inh inactive | BSA TAMRA ctr inactive | TCR-CD3 inh conf inactive | SIAE confirm inactive
Nc1ccc2nn(-c3ccccc3)nc2c1	SIAE inh 19, TDP2 absorb 27, Apaf1 inhib 93 (no result: PAD4 FP inh, GSTO1 counter) | Apaf-1 inh conf inactive | Rh110 interf inh inactive | TDP2 confirm inactive | SIAE confirm inactive
CCOC(=O)N1CCN(C(=O)c2cccc(S(=O)(=O)Nc3ccc(F)cc3)c2)CC1	none (no result: PAD4 FP inh, GSTO1 counter, Apaf1 inhib)
O=C(COc1ccc(F)cc1Br)NCc1ccccn1	none
CC(=O)Nc1ccc(S(=O)(=O)NC2=C(N3CCN(c4ccc(F)cc4)CC3)C(=O)c3ccccc3C2=O)cc1	SIAE inh 25, TDP2 absorb 36, GSTO1 counter 57, Apaf1 inhib 64 | Apaf-1 inh conf 64 | Rh110 interf inh inactive | Fluor interf inh inactive | TDP2 confirm 30 | SIAE confirm 24
CSc1c(C#N)c(N)c(C#N)c2c1COC(C)(C)C2	none
c1ccc2c(c1)CCN(C1=Nc3cccc4cccc1c34)C2	SIAE inh 30, Apaf1 inhib 43 (no result: PAD4 FP inh, GSTO1 counter) | Apaf-1 inh conf inactive | Rh110 interf inh inactive | SIAE confirm inactive
O=[N+]([O-])c1ccc(N/N=C/c2ccc(O)c(O)c2O)c(S(=O)(=O)N2CCOCC2)c1	SIAE inh 28, Apaf1 inhib 63 (no result: PAD4 FP inh, GSTO1 counter) | Apaf-1 inh conf 43 | Rh110 interf inh inactive | Fluor interf inh inactive | SIAE confirm inactive
CCOc1ccc(NC(=S)Nc2cccc3ccccc23)cc1	SIAE inh 18, Apaf1 inhib 66 | Apaf-1 inh conf inactive | Rh110 interf inh inactive | SIAE confirm inactive
O=C(N/N=C/c1cn(-c2ccccc2)nc1-c1cc2ccccc2o1)c1c[nH]c2ccccc12	TCR CD3 inh 25 | BSA TAMRA ctr inactive | TCR-CD3 inh conf inactive
CC(OC(=O)c1nc(Cl)ccc1Cl)C(=O)c1ccccc1 (stereo not given)	none
COc1ccc2c(c1)c(/C=N/Nc1nc3ccccc3[nH]1)c(C)n2C	SIAE inh 32, Apaf1 inhib 43 | Apaf-1 inh conf inactive | Rh110 interf inh inactive | SIAE confirm 30
Cn1c(=O)n(C)c2cc(NS(=O)(=O)c3ccccc3[N+](=O)[O-])ccc21	none
Fc1ccccc1/C=C/c1ccc2ccccc2n1	none
O=C(c1ccc2nc(-c3ccco3)c(-c3ccco3)nc2c1)N1CCN(c2ccccc2)CC1	SIAE inh 32, Apaf1 inhib 40 | Apaf-1 inh conf inactive | Rh110 interf inh inactive | SIAE confirm inactive
O=C(OCC(=O)N1CCOCC1)c1cccc(S(=O)(=O)Nc2ccc(F)cc2)c1	TCR CD3 inh 39 (no result: GSTO1 counter) | BSA TAMRA ctr inactive | TCR-CD3 inh conf inactive
Cc1cc(C(=O)COc2cccc3cccnc23)c(C)n1C	SIAE inh 23, Apaf1 inhib 53 | Apaf-1 inh conf inactive | Rh110 interf inh inactive | SIAE confirm inactive
COc1cc(-c2ccc(Nc3ccccc3C(=O)O)c(OC)c2)ccc1Nc1ccccc1C(=O)O	SIAE inh 30, Apaf1 inhib 48 (no result: PAD4 FP inh, GSTO1 counter) | Apaf-1 inh conf 49 | Rh110 interf inh inactive | Fluor interf inh inactive | SIAE confirm 22
O=C(N/N=C/c1cn(-c2ccccc2)nc1-c1cc2ccccc2o1)c1ccccc1Br	none
Cc1cc(NC(=O)Cn2nc3c(cc2=O)CCCC3)ccc1Br	none
CC(C)(C)c1nnc(N/N=C/c2cc(Br)ccc2O)n(N)c1=O	none (no result: Apaf1 inhib)
Cc1nnc(C)n1/N=C/c1c(O)ccc2ccccc12	none
COCCCn1c(=N)c(C(N)=S)cc2c(=O)n3cccc(C)c3nc21	TCR CD3 inh 28 | BSA TAMRA ctr inactive | TCR-CD3 inh conf inactive
CCOC(=O)C1=C(c2ccccc2)NC(N)=NC1c1ccc(OCc2ccc(Cl)cc2)c(OC)c1 (stereo not given)	SIAE inh 18, Apaf1 inhib 58 | Apaf-1 inh conf 64 | Rh110 interf inh inactive | Fluor interf inh inactive | SIAE confirm 17
Cc1c(/C=N/NC(N)=O)c2ccccn2c1C(=O)c1ccc(F)cc1	none
CCCCn1c(N)c(N(C)C(=O)C2CCCC2)c(=O)[nH]c1=O	none (no result: GSTO1 counter)
COc1ccc(-n2nc3cc(N)c(Br)cc3n2)cc1	Apaf1 inhib 69 | Apaf-1 inh conf inactive | Rh110 interf inh inactive
COc1cc(/C=N/NC(=O)c2cc(-c3cccc(Br)c3)nc3ccccc23)cc(OC)c1O	none
CC(OC(=O)c1cccc(NS(C)(=O)=O)c1)C(=O)Nc1ccc2c(c1)OCO2 (stereo not given)	none (no result: GSTO1 counter)
